# Rows were chosen to be rich in hits. Some 0.98% of all compounds tested hit in one or more screens of this group.
# ERAP1 HTS inh: ERAP1 (human) enzyme inhibition; recombinant ERAP1, Leu-AMC fluorescence, 60 min; Q9NZ08; 340,000 compounds, 0.15% hits; AID 652197; inhibition, % at 10.7 µM;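 active = mean replicate inhibition of at least 30%, or all replicates individually reaching that 30% level; inactive = mean below 30% and not every replicate reaching it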;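 note: 0% = neutral control wells and 100% = L-leucinethiol positive control wells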
# Statin myotox sup: suppression of simvastatin myotoxicity; 330,000 compounds, 0.78% hits; rescue of ATP level, % at 7.49 µM; C2C12 myotubes + simvastatin, ATP luminescence, 48 h; scaled: DMSO 0, geranylgeraniol control 100;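 active = mean ATP rescue above about 67%, or every replicate alone reaching that limit, limit read from the data, passing the limit was not always enough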;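 note: myotubes were challenged with 10 µM simvastatin during compound exposure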
# Rtt109 HAT inh: C. albicans Rtt109 histone acetyltransferase inhibition; inhibition, % at 34.9 µM; AID 540336; Q5AAJ8; 330,000 compounds, 0.16% hits; purified Rtt109/Vps75, ThioGlo CoA-SH fluorescence, 4 h;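 active = inhibition of at least 50% in every replicate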
# S100A4 inh HTS: inhibitors of human S100A4 binding to myosin IIA peptide; P26447; S100A4/TAMRA-MyoIIA peptide fluorescence polarization; inhibition, % at 10.7 µM; 360,000 compounds, 0.14% hits; AID 652163;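 active = mean inhibition of at least 70% across replicates, with every replicate also reaching that level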
#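 Test system: S100A4 monomer protein; Medium: HEPES pH 7.2 with CaCl2, KCl, NaCl, DTT, Triton; Probe or stimulus: TAMRA-labelled myosin IIA heavy-chain peptide probe, 5 nM; Doses: one dose per compound; Times: polarization read 5 min after assay mix addition, stable 5–60 min; Benchmarks: neutral control DMSO, positive control TFP.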
# PGC1a acetyl inh: PGC1a acetylation modulation, inhibitor mode; 350,000 compounds, 0.17% hits; AID 651687; U2OS PGC1a acetylation, AlphaScreen anti-acetyl-lysine; with virally co-expressed GCN5 acetyltransferase; inhibition, % at 15.6 µM;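 active = every replicate shows inhibition of at least 40%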;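 note: 0% = neutral control wells and 100% = positive control wells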
# Starred values were filed as active, the others as inactive; ? = inconclusive; nt = no result shown; + = active, no number; ! = a repeat was not active.
SMILES,ERAP1 HTS inh,Statin myotox sup,Rtt109 HAT inh,S100A4 inh HTS,PGC1a acetyl inh
COc1ccc(/C=C/C(=O)Nc2ccc(OC)nc2)cc1,-1.8,84.4*,nt,6.1,11.8
Cc1noc(C)c1NC(=O)N(C)C[C@H]1OCCCC[C@H](C)Oc2ccc(NS(=O)(=O)c3ccc(F)cc3)cc2C(=O)N([C@H](C)CO)C[C@@H]1C,-7.5,-8.9,nt,134.2*,nt
C[C@@H]1CN([C@H](C)CO)C(=O)c2cc(NC(=O)CCCN(C)C)ccc2O[C@@H](C)CCCCO[C@H]1CN(C)C(=O)CCCN(C)C,nt,nt,nt,nt,4.5
O=c1c2ccccc2sn1-c1ccc(Cl)cc1Cl,81.4*,-9.4,nt,-2.9,nt
O=C(NC(=S)Nc1nc(-c2ccc(Br)cc2)cs1)c1cccnc1,nt,253.6*,-0.9,nt,0.7
Oc1ccc(-c2csc(Nc3ccc4c(c3)OCO4)n2)c(O)c1,3.4,131.6*,14.3,0.7,5.5
CCN1CCCC1CNS(=O)(=O)c1ccc(F)c(Cl)c1 (stereo not drawn),1.6,6.5,-7.0,0.2,nt
CCCNC(=O)C[C@@H]1CC[C@@H]2[C@H](COC[C@@H](O)CN2C(=O)c2ccc(F)cc2)O1,-1.2,-22.1,nt,-61.6,-4.0
Cc1noc(C)c1NC(=O)N[C@@H]1CC[C@H](CC(=O)NCc2ccc(Cl)c(Cl)c2)O[C@@H]1CO,1.9,8.1,nt,0.2,-2.1
Cc1noc(C)c1NC(=O)N(C)C[C@@H]1Oc2c(NS(=O)(=O)c3ccc(Cl)cc3)cccc2C(=O)N([C@H](C)CO)C[C@H]1C,-0.6,nt,nt,8.2,0.4
C[C@H]1CN([C@@H](C)CO)C(=O)c2cc(C#CC3CCCCC3)cnc2O[C@@H]1CN(C)S(=O)(=O)c1ccc(F)cc1,0.9,57.2,nt,-30.7,-8.8
CC(C)c1ccc(NC(=O)CSc2nc3ccsc3c(=O)n2Cc2ccc(C(=O)O)cc2)cc1,-36.8,6.7,32.2,9.0,59.0*
Cc1onc(-c2ccccc2Cl)c1C(=O)Nc1nnc(-c2cccc([N+](=O)[O-])c2)s1,-0.5,-15.5,19.4,-4.0,8.5
COc1ccc2c3c(n(C)c2c1)[C@@H](CO)N(C(=O)Nc1ccc(F)cc1)CC31CCN(C(=O)c2ccccc2F)CC1,1.8,nt,nt,-3.6,-3.2
Cc1ccc(NC2=C(Cl)C(=O)c3ccccc3C2=O)cc1,0.1,-494.9,1.5,-3.6,?
C[C@@H]1CN([C@@H](C)CO)C(=O)c2cc(NC(=O)CCCN(C)C)ccc2O[C@@H](C)CCCCO[C@@H]1CN(C)C(=O)Cc1ccccc1,0.2,nt,nt,-3.2,1.7
CN(C)C(=O)c1cccc(-c2cccc(-c3nc(C(=O)N4CCOCC4)cc4c3[C@@H](CCO)N([S@](=O)C(C)(C)C)C4)c2)c1,0.0,-2.2,nt,-71.6,3.2
C[C@H](CO)N1C[C@H](C)[C@@H](CN(C)Cc2ccc(Cl)c(Cl)c2)Oc2ccc(N(C)C)cc2CC1=O,0.9,48.1,nt,-3.3,0.4
Cc1ccc(-c2noc(CCC(=O)NCC3CCN(Cc4cccc(C)c4)CC3)n2)cc1,nt,86.9*,1.2,nt,-9.2
COCCCn1c(=N)c(C(N)=S)cc2c(=O)n3cccc(C)c3nc21,-11.1,-3.4,-8.4,-6.9,3.4
CCN1C(=O)N[C@@H](c2cccc(C(F)(F)F)c2)C(C(=O)OC)=C1C,nt,-1.0,-6.2,-1.7,-3.9
COc1ccc(S(=O)(=O)Nc2ccc3c(c2)C(=O)N([C@H](C)CO)C[C@H](C)[C@@H](CN(C)C(=O)Nc2c(C)noc2C)O3)cc1,-1.0,125.8*,-10.4,-5.6,-0.1
COc1ccc(N(Cc2cc3ccccc3[nH]c2=O)S(=O)(=O)c2ccccc2)cc1,3.8,181.7*,7.8,14.1,-6.0
CC(/C=C1\SC(=S)N(CC(=O)O)C1=O)=C\c1ccccc1,-0.4,nt,16.2,0.0,8.4
N#C/C(C(=O)N1CCCCC1)=C1/N=C(NC(=O)c2ccc(F)cc2)c2ccccc21,1.5,86.5*,-0.1,1.6,-3.4
SMILES,ERAP1 HTS inh,Statin myotox sup,Rtt109 HAT inh,S100A4 inh HTS,PGC1a acetyl inh
CC1(C)N=C(N)N=C(N)N1c1ccc(F)cc1F,nt,104.3*,-2.1,nt,-0.4
CC(C)NC(=O)Nc1ccc2c(c1)C(=O)N([C@H](C)CO)C[C@H](C)[C@@H](CN(C)C(=O)NC(C)C)OCCCC[C@@H](C)O2,0.5,nt,nt,-38.5,-0.7
Oc1ccc(/C=N/Nc2nc(-c3ccc(Cl)cc3)cc(C(F)(F)F)n2)cc1,5.3,9.6,0.9,2.8,64.1*
COCC(C)NC(=O)CCS(=O)(=O)c1nc(-c2ccc(OC)cc2)cc(C(F)(F)F)n1 (stereo not drawn),nt,39.9,6.3,nt,-14.1
Cc1ccc(S(=O)(=O)n2nc(-c3ccco3)nc2SCc2ccccc2)cc1,nt,108.8*,-11.0,nt,5.1
CC[C@H]1CN2CCc3cc(OC)c(OC)cc3C2C[C@@H]1C[C@H]1NCCc2cc(OC)c(OC)cc21 (stereo partly drawn),-10.0,80.6*,-14.4,2.3,nt
COC(=O)c1scc(C)c1NC(=O)c1ccc(Cl)cc1,nt,11.8,6.8,nt,nt
COc1ccc(NC(=O)CSc2nccc(C)n2)cc1,nt,112.7*,-2.2,nt,1.4
C[C@@H]1CN([C@@H](C)CO)S(=O)(=O)c2ccc(Br)cc2O[C@@H]1CN(C)Cc1ccncc1,-4.0,2.5,nt,111.2*,-0.8
C[C@@H]1CCCCO[C@@H](CN(C)S(C)(=O)=O)[C@@H](C)CN([C@H](C)CO)C(=O)c2cc(NS(=O)(=O)c3cccs3)ccc2O1,0.4,nt,nt,-7.0,1.1
CSc1ccc(C(C(C(=O)c2cccs2)N2CCOCC2)N2CCOCC2)cc1 (stereo not drawn),nt,77.4*,-3.0,nt,-7.2
C[C@@H]1CN([C@@H](C)CO)S(=O)(=O)c2ccc(-c3cccc(C#N)c3)cc2O[C@@H]1CN(C)C(=O)c1ccc(F)cc1,1.0,-4.4,nt,131.2*!,3.2
CC(C)=CC[N+]1(C)CCCCC1,-0.6,-7.5,0.0,6.1,0.4
Cc1ccc(NC(=O)CN(C)CC(=O)Nc2c(C)cccc2C)c(Br)c1,nt,96.7*,-5.0,nt,-12.1
COc1ccc(CN(Cc2cccn2C)S(=O)(=O)c2ccccc2)cc1,nt,5.4,-1.4,-8.9,74.3*
CC(=O)NC(CC(=O)NNC(=O)C(C)Oc1ccccc1F)c1ccccc1 (stereo not drawn),4.1,nt,nt,-17.6,nt
CSc1nc(-c2ccco2)nn1S(=O)(=O)c1ccc(C)cc1,-0.6,-2.9,7.3,3.7,15.2
CCN(C(C)=O)c1cccc2ccccc12,nt,147.3*,5.3,nt,-2.7
CCC(=O)N(CC)c1nc(-c2ccc(OC)cc2)cs1,nt,7.8,-3.0,nt,47.8*
Cc1ccc(S(=O)(=O)Nc2ccc3c(c2)C(=O)N([C@@H](C)CO)C[C@@H](C)[C@H](CN(C)Cc2ccc(C(=O)O)cc2)OCCCC[C@H](C)O3)cc1,-0.7,nt,nt,2.6,-5.2
Cc1c(NC(=O)CSc2ccccn2)c(=O)n(-c2ccccc2)n1C,nt,111.4*,nt,nt,-8.8
CCN(CC)C(=O)c1[nH]cnc1C(=O)NCC(=O)OC(C)(C)C,2.7,93.2*,9.5,43.2,3.6
Nc1ccn(CC(=O)N[C@H](CO)Cc2c[nH]c3ccccc23)c(=O)n1,1.1,124.4*,1.0,-0.4,-7.5
O=C(C[C@H]1CC[C@H]2[C@@H](COC[C@@H](O)CN2C(=O)c2cccnc2)O1)NCc1ccc(Cl)cc1,-3.8,-5.3,nt,-27.1,-6.0
COc1ccc2[nH]c(=O)c(CN(CCc3ccccc3)C(C)=O)cc2c1,nt,113.9*,8.5,nt,-3.2
COc1cc(OC)cc(-c2nnc(SCC(=O)N3CCCc4ccccc43)o2)c1,nt,107.9*,2.4,nt,-6.7

# From PubChem BioAssay
